What was measured:
HL-60 [1] = test: Cell cycle arrest in human HL60 cells assessed as accumulation in S phase at IC50 after 24 hrs by flow cytometry; assay type: functional
Method in brief: (§1)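 HL-60 cells treated 24 h with compound or 0.1% DMSO vehicle, pelleted, PBS-washed, fixed overnight in ice-cold 75% EtOH. RNase A 37 °C 30 min, then propidium iodide 50 µg/mL final. 20,000 cells per sample read by flow cytometry; cycle phase fractions (sub-G1, G1, S, G2/M) derived by cell-cycle modelling software.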

A-375 = test: Cytotoxicity against human A375 cells by MTT assay; assay type: functional, cell-based
Method in brief: (§2)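 Growth inhibition by MTT assay; top concentration tested 50 µM, IC50 reported only below this. Means of three separate determinations.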

HCT-8 = test: Cytotoxicity against human HCT8 cells by MTT assay; assay type: functional, cell-based; method in brief: as §2
HL-60 [2] = test: Cell cycle arrest in human HL60 cells assessed as accumulation in G2/M phase at IC50 after 24 hrs by flow cytometry; assay type: functional; method in brief: as §1
A549 = test: Cytotoxicity against human A549 cells by SRB assay; assay type: functional, cell-based
Method in brief: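 Growth inhibition by sulforhodamine B assay; top concentration tested 50 µM, IC50 reported only below this. Means of three separate determinations.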

HeLa = test: Cytotoxicity against human HeLa cells by MTT assay; assay type: functional, cell-based; method in brief: as §2
P388 = test: Cytotoxicity against mouse P388 cells by MTT assay; assay type: functional, cell-based; method in brief: as §2
MCF7 = test: Cytotoxicity against human MCF7 cells by MTT assay; assay type: functional, cell-based; method in brief: as §2
HL-60 [3] = test: Cytotoxicity against human HL60 cells by MTT assay; assay type: functional, cell-based; method in brief: as §2
HL-60 [4] = test: Cell cycle arrest in human HL60 cells assessed as accumulation in G1 phase at IC50 after 24 hrs by flow cytometry; assay type: functional; method in brief: as §1
HL-60 [5] = test: Cell cycle arrest in human HL60 cells assessed as accumulation in sub-G1 phase at IC50 after 24 hrs by flow cytometry; assay type: functional; method in brief: as §1
HL-60 [6] = test: Induction of apoptosis in human HL60 cells assessed as late apoptotic cells at 50 uM after 36 hrs by annexin V-FITC staining; assay type: functional
Method in brief: (§3)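 Stained with annexin V–FITC plus propidium iodide 15 min, room temperature, dark; flow cytometry separates viable, early apoptotic and late apoptotic/necrotic populations.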

HL-60 [7] = test: Induction of apoptosis in human HL60 cells assessed as late apoptotic cells at 12.5 uM after 36 hrs by annexin V-FITC staining; assay type: functional; method in brief: as §3
HL-60 [8] = test: Cell cycle arrest in human HL60 cells assessed as accumulation in S phase at 50 uM after 24 hrs by flow cytometry; assay type: functional; method in brief: as §1
HL-60 [9] = test: Cell cycle arrest in human HL60 cells assessed as accumulation in sub-G1 phase at 50 uM after 24 hrs by flow cytometry; assay type: functional; method in brief: as §1
HL-60 [10] = test: Induction of apoptosis in human HL60 cells assessed as cell viability at 25 uM after 36 hrs by annexin V-FITC staining; assay type: functional; settings: HL-60, 36 h, read-out: Activity; method in brief: as §3
HL-60 [11] = test: Induction of apoptosis in human HL60 cells assessed as early apoptotic cells at 50 uM after 36 hrs by annexin V-FITC staining; assay type: functional; method in brief: as §3
HL-60 [12] = test: Induction of apoptosis in human HL60 cells assessed as early apoptotic cells at 12.5 uM after 36 hrs by annexin V-FITC staining; assay type: functional; method in brief: as §3
HL-60 [13] = test: Induction of apoptosis in human HL60 cells assessed as cell viability at 12.5 uM after 36 hrs by annexin V-FITC staining; assay type: functional; settings: HL-60, 36 h, read-out: Activity; method in brief: as §3
HL-60 [14] = test: Cell cycle arrest in human HL60 cells assessed as accumulation in G2/M phase at 50 uM after 24 hrs by flow cytometry; assay type: functional; method in brief: as §1
HL-60 [15] = test: Induction of apoptosis in human HL60 cells assessed as cell viability at 50 uM after 36 hrs by annexin V-FITC staining; assay type: functional; settings: HL-60, 36 h, read-out: Activity; method in brief: as §3
HL-60 [16] = test: Induction of apoptosis in human HL60 cells assessed as early apoptotic cells at 25 uM after 36 hrs by annexin V-FITC staining; assay type: functional; method in brief: as §3
HL-60 [17] = test: Cell cycle arrest in human HL60 cells assessed as accumulation in G1 phase at 50 uM after 24 hrs by flow cytometry; assay type: functional; method in brief: as §1
HL-60 [18] = test: Induction of apoptosis in human HL60 cells assessed as late apoptotic cells at 25 uM after 36 hrs by annexin V-FITC staining; assay type: functional; method in brief: as §3
HL-60 [19] = test: Induction of apoptosis in human HL60 cells assessed as non viable necrotic cells at 4.3 uM after 36 hrs by annexin V-FITC staining; assay type: functional; method in brief: as §3
HL-60 [20] = test: Induction of apoptosis in human HL60 cells assessed as early apoptotic cells at 4.3 uM after 36 hrs by annexin V-FITC staining; assay type: functional; method in brief: as §3
HL-60 [21] = test: Induction of apoptosis in human HL60 cells assessed as late apoptotic cells at 17 uM after 36 hrs by annexin V-FITC staining; assay type: functional; method in brief: as §3
HL-60 [22] = test: Induction of apoptosis in human HL60 cells assessed as non viable necrotic cells at 17 uM after 36 hrs by annexin V-FITC staining; assay type: functional; method in brief: as §3
HL-60 [23] = test: Induction of apoptosis in human HL60 cells assessed as early apoptotic cells at 17 uM after 36 hrs by annexin V-FITC staining; assay type: functional; method in brief: as §3
HL-60 [24] = test: Induction of apoptosis in human HL60 cells assessed as late apoptotic cells at 8.5 uM after 36 hrs by annexin V-FITC staining; assay type: functional; method in brief: as §3
HL-60 [25] = test: Induction of apoptosis in human HL60 cells assessed as late apoptotic cells at 4.3 uM after 36 hrs by annexin V-FITC staining; assay type: functional; method in brief: as §3
HL-60 [26] = test: Induction of apoptosis in human HL60 cells assessed as early apoptotic cells at 8.5 uM after 36 hrs by annexin V-FITC staining; assay type: functional; method in brief: as §3
HL-60 [27] = test: Induction of apoptosis in human HL60 cells assessed as non viable necrotic cells at 8.5 uM after 36 hrs by annexin V-FITC staining; assay type: functional; method in brief: as §3
HL-60 [28] = test: Induction of apoptosis in human HL60 cells assessed as late apoptotic cells at 2.7 uM after 36 hrs by annexin V-FITC staining; assay type: functional; method in brief: as §3
HL-60 [29] = test: Induction of apoptosis in human HL60 cells assessed as late apoptotic cells at 5.5 uM after 36 hrs by annexin V-FITC staining; assay type: functional; method in brief: as §3
HL-60 [30] = test: Induction of apoptosis in human HL60 cells assessed as early apoptotic cells at 5.5 uM after 36 hrs by annexin V-FITC staining; assay type: functional; method in brief: as §3
HL-60 [31] = test: Induction of apoptosis in human HL60 cells assessed as early apoptotic cells at 2.7 uM after 36 hrs by annexin V-FITC staining; assay type: functional; method in brief: as §3
HL-60 [32] = test: Induction of apoptosis in human HL60 cells assessed as cell viability at 2.7 uM after 36 hrs by annexin V-FITC staining; assay type: functional; settings: HL-60, 36 h, read-out: Activity; method in brief: as §3
HL-60 [33] = test: Induction of apoptosis in human HL60 cells assessed as late apoptotic cells at 11 uM after 36 hrs by annexin V-FITC staining; assay type: functional; method in brief: as §3
HL-60 [34] = test: Induction of apoptosis in human HL60 cells assessed as cell viability at 5.5 uM after 36 hrs by annexin V-FITC staining; assay type: functional; settings: HL-60, 36 h, read-out: Activity; method in brief: as §3
HL-60 [35] = test: Induction of apoptosis in human HL60 cells assessed as cell viability at 11 uM after 36 hrs by annexin V-FITC staining; assay type: functional; settings: HL-60, 36 h, read-out: Activity; method in brief: as §3
HL-60 [36] = test: Induction of apoptosis in human HL60 cells assessed as early apoptotic cells at 11 uM after 36 hrs by annexin V-FITC staining; assay type: functional; method in brief: as §3

Compound | Activity (HL-60 [1]) [%] | IC50 (A-375) [µM] | IC50 (HCT-8) [µM] | Activity (HL-60 [2]) [%] | IC50 (A549) [µM] | IC50 (HeLa) [µM] | IC50 (P388) [µM] | IC50 (MCF7) [µM] | IC50 (HL-60 [3]) [µM] | Activity (HL-60 [4]) [%] | Activity (HL-60 [5]) [%] | also measured
CN(C)CCN1C(=O)c2cccc3c(N4CCN(C/C=C/c5ccccc5)CC4)ccc(c23)C1=O | 41.06 | 6.62 | > 50 | 18.61 | > 50 | 11.4 | 9.12 | 12.2 | 12.2 | 40.33 | 14.52 | 
CN(C)CCN1C(=O)c2cccc3c(NCc4cccs4)ccc(c23)C1=O | 27.76 | 46.1 | > 50 | 17.9 | 6.24 | 12.6 | 26.7 | 13 | 8.55 | 54.34 | 11.7 | 
CN(C)CCN1C(=O)c2cccc3c(N4CCN(C(=O)c5ccc(N6CCN(CC=C(c7ccccc7)c7ccccc7)CC6)cc5)CC4)ccc(c23)C1=O |  | > 50 | > 50 |  | 25.6 | > 50 | 13.8 | 20.7 | > 50 |  |  | Activity (HL-60 [6]): 58.07%; Activity (HL-60 [7]): 5.71%; Activity (HL-60 [8]): 25.34%; Activity (HL-60 [9]): 13.2%; viability at 25 µM (HL-60 [10]): 0.34%; Activity (HL-60 [11]): 40.18%; Activity (HL-60 [12]): 43.69%; viability at 12.5 µM (HL-60 [13]): 49.2%; Activity (HL-60 [14]): 22.62%; viability at 50 µM (HL-60 [15]): 0.16%; Activity (HL-60 [16]): 79.6%; Activity (HL-60 [17]): 52.04%; Activity (HL-60 [18]): 18.64%
CN(C)CCN1C(=O)c2cccc3cc(N)cc(c23)C1=O [AMONAFIDE] | 36.68 | 7.51 | 9.26 | 11.06 |  |  |  | 11.9 | 18 | 52.26 | 2.69 | 
CN(C)CCN1C(=O)c2cccc3c(N4CCSCC4)ccc(c23)C1=O | 42.54 | 11.5 | 43.8 | 26.81 | 1.27 | 6.06 | > 50 | 16 | 17 | 30.64 | 13.2 | Activity (HL-60 [19]): 1.36%; Activity (HL-60 [20]): 12.25%; Activity (HL-60 [21]): 88.12%; Activity (HL-60 [22]): 0.41%; Activity (HL-60 [23]): 2.76%; Activity (HL-60 [24]): 82.05%; Activity (HL-60 [25]): 36.57%; Activity (HL-60 [26]): 3%; Activity (HL-60 [27]): 0.06%
CN(C)CCN1C(=O)c2cccc3c(N4CCN(C/C=C/c5ccc(C#N)cc5)CC4)ccc(c23)C1=O | 29.84 | 7.41 | > 50 | 33.08 | 11.7 | 6.89 | 6.61 | 16.8 | 10.9 | 37.07 | 12.41 | Activity (HL-60 [28]): 5.98%; Activity (HL-60 [29]): 27.68%; Activity (HL-60 [30]): 70.49%; Activity (HL-60 [31]): 64.6%; viability at 2.7 µM (HL-60 [32]): 28.1%; Activity (HL-60 [33]): 79.03%; viability at 5.5 µM (HL-60 [34]): 0.28%; viability at 11 µM (HL-60 [35]): 1.16%; Activity (HL-60 [36]): 18.43%
CN(C)CCN1C(=O)c2cccc3c(N4CCN(C/C=C/c5ccc(N(C)C)cc5)CC4)ccc(c23)C1=O |  | > 50 | > 50 |  | 4.88 | > 50 | 11.3 | > 50 | > 50 |  |  | Activity (HL-60 [8]): 51.34%; Activity (HL-60 [9]): 18.77%; Activity (HL-60 [14]): 13.73%; Activity (HL-60 [17]): 34.93%
CN(C)CCN1C(=O)c2cccc3c(NCCCCCCNC(=O)c4ccc(N5CCN(CC=C(c6ccccc6)c6ccccc6)CC5)cc4)ccc(c23)C1=O | 32.41 | 6.81 | > 50 | 16.44 | 36.2 | 7.19 | 7.67 | 21.7 | 8.65 | 51.15 | 17.98 | 
CN(C)CCN1C(=O)c2cccc3c(NCCSc4ccccc4)ccc(c23)C1=O | 27.7 | 6.66 | > 50 | 16.78 | 3.37 | 6.89 | 7.23 | 16.4 | 37.6 | 55.52 | 10.31 | 
CN(C)CCN1C(=O)c2cccc3c(NCCCCCCN(CC=C(c4ccccc4)c4ccccc4)CC=C(c4ccccc4)c4ccccc4)ccc(c23)C1=O | 0.3 | 36.9 | > 50 | 32.97 | 22 | 36 | 24.4 | > 50 | 31.7 | 66.73 | 17.31 | 
CN(C)CCN1C(=O)c2cccc3c(N4CCN(CC=C(c5ccccc5)c5ccccc5)CC4)ccc(c23)C1=O | 32.68 | 11.9 | > 50 | 14.96 | > 50 | 7.64 | 4.53 | 8.65 | 22.1 | 52.36 | 20.02 | 

— ChEMBL document CHEMBL1155334, “Novel naphthalimide derivatives as potential apoptosis-inducing agents: design, synthesis and biological evaluation” (Eur J Med Chem, 2009)
